Compound activity as filed in PubChem BioAssay.
Rows were chosen to be rich in hits. Some 1.5% of all compounds tested hit in one or more screens of this group.
LANA-H2B inh – blocks KSHV LANA binding to histone H2A/H2B; cell-free LANA-H2A/H2B peptide, fluorescence polarization; inhibition, % (no concentration beside the values); 0.6% of 320,000 active; AID 2629; Q9QR71; in the data active = inhibition mostly above about 10%, no sharp cut-off; inactive = mostly below about 6.7%
HDAC3 inh – human HDAC3 inhibition | O15379 | recombinant HDAC3, fluorogenic peptide/trypsin coupled, fluorescence | inhibition, % at 8.3 µM | 0.15% of 320,000 active | AID 2718; in the data active = inhibition above about 26%, passing the limit was not always enough
Target sequence (O15379 whole entry, looked up): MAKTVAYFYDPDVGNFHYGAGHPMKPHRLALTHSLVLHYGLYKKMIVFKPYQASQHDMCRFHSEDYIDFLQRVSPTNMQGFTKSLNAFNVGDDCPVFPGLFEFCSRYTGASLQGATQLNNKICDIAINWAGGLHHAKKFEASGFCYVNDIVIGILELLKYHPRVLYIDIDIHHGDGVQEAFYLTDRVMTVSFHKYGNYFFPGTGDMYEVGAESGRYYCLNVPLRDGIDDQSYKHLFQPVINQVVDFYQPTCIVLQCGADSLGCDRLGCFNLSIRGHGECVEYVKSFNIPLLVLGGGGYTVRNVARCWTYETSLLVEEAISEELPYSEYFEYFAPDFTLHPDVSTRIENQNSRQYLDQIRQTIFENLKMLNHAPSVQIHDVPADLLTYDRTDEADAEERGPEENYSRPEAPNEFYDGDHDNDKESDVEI
Arrestin-AP2 inh – inhibitors of human beta-arrestin and AP2 interaction; FITC-arrestin peptide / GST-AP2 beads, flow cytometry; AP2 beta2 appendage carries R879A mutation; inhibition, % at 10 µM; 0.31% of 340,000 active; AID 504490;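 active = inhibition above a set limit, near 3 SD of compounds lacking own fluorescence, cut at about 54% in these data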
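Material – AP2 appendage R879A on GSH beads · Buffer or medium – PBS with 0.05% Tween 20 and 0.1% BSA · Probe or stimulus – fluorescein-tagged arrestin peptide at 50 nM final · Incubation – compound with beads 12 min RT, then probe 1 h RT · Detection – high-throughput flow cytometry of beads, ex 488, em 535 nm · Evaluation – percent response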
T cell modulator – T cell immune modulators affecting CD8 T cell-vesicle binding. response (vesicle binding), % at 7 µM. 2C CD8+ T cell-vesicle binding, flow cytometry; active compounds read low. 0.068% of 330,000 active. AID 2052;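 active = response, share of CD8 T cells binding vesicles, and their 90th percentile fluorescence all below set limits, cut at about 80% in these data, passing the limit was not always enough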;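 note: values below 100% mean blocked vesicle binding to the CD8+ T cells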
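System: murine 2C transgenic CD8+ T lymphocytes; also added: QL9-loaded Drosophila micro-vesicles; times: binding 1.5 h at 37 °C; measured by: flow cytometry, PE anti-B7-1 (FL2) versus Alexa647 anti-CD8 (FL8), PFA-fixed; control set: Peptide-free naked vesicles (low) and QL9 vesicles with 0.7% DMSO vehicle (high)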
DSG3 Ab inh – blocks pemphigus antibody binding to human desmoglein-3 | P32926 | DSG3-coupled beads, scFv-anti-DSG3-GFP binding, flow cytometry; active compounds read low | binding (percent of control), % at 10 µM | 0.48% of 310,000 active;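 active = binding more than 3 SD below its plate's average and above zero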;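 note: hits lower antibody fragment binding to DSG3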
Of the large screens only hits and unclear results are named; the others gave an inactive call; ! = not confirmed by another sample.

NC(=O)c1c(NC(=O)c2cccnc2Cl)sc2c1CCCC2	T cell modulator 0.0
CCOC(=O)c1ccc(NC(=O)N2CCN(S(C)(=O)=O)CC2)cc1	none
N#CC(CCc1ccccc1[N+](=O)[O-])(CCc1ccccc1[N+](=O)[O-])C(N)=O	none (no result: LANA-H2B inh, HDAC3 inh, T cell modulator)
O=C(Nc1ccc(-c2nc3ccccc3o2)cc1)c1ccc(N2C(=O)C3C4C=CC(C4)C3C2=O)cc1 (stereo not drawn)	DSG3 Ab inh 55.2
COc1ccc(CCNC(=O)C(=O)c2cn(CC(=O)N3CCCC3)c3ccccc23)cc1	none (no result: LANA-H2B inh, HDAC3 inh, Arrestin-AP2 inh, T cell modulator)
COc1ccccc1C(C)NC(=O)C1CCN(S(=O)(=O)c2cccs2)CC1 (stereo not drawn)	LANA-H2B inh active
COc1cc(OC)cc(-c2oc(=O)c3cc(OC)c(OC)cc3c2C#CCCO)c1	none
CCN(C(=O)CSc1nc2ccccc2o1)c1c(N)n(Cc2ccccc2)c(=O)[nH]c1=O	none
CCn1cc(CN2CCC(C(=O)Nc3ccc(Oc4ccccc4F)cc3)CC2)cn1	none (no result: LANA-H2B inh, HDAC3 inh, Arrestin-AP2 inh, T cell modulator)
COc1cccc(C(=O)NC2CC3CCCC(C2)N3CC(=O)Nc2ccc(N(C)C)cc2)c1 (stereo not drawn)	LANA-H2B inh 27.0
CC1(NC(=O)N2CCCCC2)CCS(=O)(=O)C1 (stereo not drawn)	LANA-H2B inh 19.1
O=C(CCc1ccccc1)Nc1cc(S(=O)(=O)N2CCOCC2)ccc1N1CCCC1	none (no result: LANA-H2B inh, HDAC3 inh, T cell modulator)
CC(C)C[C@H](NC(=O)c1nc[nH]c1C(=O)NCC(=O)OCc1ccccc1)C(=O)OCc1ccccc1	HDAC3 inh 28.5
O=C1CCCN2N=C(SCC(=O)Nc3ccc(Cl)cc3)SC2=N1	none
CCCCNC(=O)CSc1nc(CCC)nc2ccccc12	none
CCOc1cc2c3c(c1)C(C)=CC(C)(C)N3C(=O)C2=O	LANA-H2B inh 13 (no result: HDAC3 inh)
COc1ccc(CCN(CC(=O)NCc2ccc(F)cc2)C(=O)c2snc(C(N)=O)c2N)cc1OC	none
CCCc1nc2sc3c(c2c(=O)n1NC(=O)CCC(=O)OC)CCCC3	none (no result: HDAC3 inh)
CC(=O)Nc1ccc(S(=O)(=O)NC2C3(C)CCC(C3)C2(C)C)cc1 (stereo not drawn)	none
Cc1cc(C)cc(NC(=O)COC(=O)c2ccc3c(c2)OCCO3)c1	LANA-H2B inh 12
O=C1CCc2cc(S(=O)(=O)N3CCC(C(=O)NCCC4=CCCCC4)CC3)ccc2N1	none (no result: LANA-H2B inh, HDAC3 inh)
CCOc1ccc(CCNC(=O)c2oc3c(c2C)-c2[nH]ncc2CC3)cc1OCC	none
C[C@@H](NC(=O)c1nc[nH]c1C(=O)N[C@@H](CCCCNC(=O)OC(C)(C)C)C(=O)OC(C)(C)C)c1ccccc1	HDAC3 inh 34.1
C#CCn1c(=NC(=O)c2sc3ccccc3c2Cl)sc2cc(S(N)(=O)=O)ccc21	DSG3 Ab inh 108.9
COc1cc(C(C)=O)ccc1OCC(O)CNCC(O)c1ccccc1 (stereo not drawn)	none
CCCN1CCC(NC(=O)Nc2ccc([N+](=O)[O-])cc2)CC1	none
NS(=O)(=O)c1ccc(CCNC(=O)CCNS(=O)(=O)c2ccccc2C(F)(F)F)cc1	none (no result: LANA-H2B inh)
O=C(Nc1ccc(Cl)c([N+](=O)[O-])c1)c1ccco1	none
COc1ccc(-c2ccc3c(c2)S(=O)(=O)c2cccc(C(=O)NC4CC4)c2C3=O)cc1OC	none
CCOC(=O)c1c(-c2ccccc2)oc2cc(CN(C)C)c(O)c(CN(C)C)c12	LANA-H2B inh 49
Cc1ccc(S(=O)(=O)N(C)c2ccc(C(=O)NCC(c3ccco3)N(C)C)cc2)cc1 (stereo not drawn)	LANA-H2B inh 35
CCCCCCNC(=O)C(C#N)c1nc2ccccc2nc1N1CCCC1 (stereo not drawn)	LANA-H2B inh 154.5
Cc1ccc(S(=O)(=O)/N=C2/C=C(Sc3ncn[nH]3)C(=O)c3ccccc32)c(C)c1	HDAC3 inh 38 (no result: Arrestin-AP2 inh, DSG3 Ab inh)
CSc1ccccc1OCc1cc(C(=O)NCCC2=CCCCC2)no1	DSG3 Ab inh 25.0
COc1cccc2c1C(=O)c1c(O)c3c(c(O)c1C2=O)C[C@@](O)(C(=O)CO)C[C@@H]3O[C@H]1C[C@H](N)[C@H](O)[C@H](C)O1	LANA-H2B inh 25 (no result: T cell modulator, DSG3 Ab inh)
O=C(Nc1cccc(S(=O)(=O)N2CCOCC2)c1)c1cccc(S(=O)(=O)N2CCCC2)c1	none (no result: LANA-H2B inh, HDAC3 inh, T cell modulator)
COC(=O)C(Cc1ccccc1)NC(=O)CCNC(=O)c1ccc(Br)cc1 (stereo not drawn)	none
O=c1nc(-c2ccccc2)c2ccccc2[nH]1	DSG3 Ab inh 88
COc1ccccc1NS(=O)(=O)c1cccc(NS(=O)(=O)c2ccc(Cl)c(C(=O)O)c2)c1	none
Cc1ccc2cc(CN(Cc3ccco3)C(=O)NC3CCCCC3)c(=O)[nH]c2c1C	none
CCOC(=O)C(C(=O)OCC)c1cc(Br)c2noc3c2c1C(=O)c1ccccc1-3	Arrestin-AP2 inh 94
N#CCCN(C(=O)COC(=O)CCNS(=O)(=O)c1ccccc1)c1ccccc1	none
COCc1ccc(C(=O)N2CCCC(Nc3ccc(F)c(F)c3)C2)s1 (stereo not drawn)	LANA-H2B inh 95.3
CC(=O)N1CC(=O)N=C1SCC(=O)Nc1nc(C)c(-c2ccccc2)s1	HDAC3 inh 25.8
CC(=O)Nc1ccc(C(=O)CSc2nc3ccccc3n2CC(=O)N2CCCC2)cc1	HDAC3 inh 67
CCc1nnc(NC(=O)CSc2nncc(=O)n2N)s1	DSG3 Ab inh 85.4
Cn1ccnc1SCC(=O)Nc1ccc2c(c1)OCO2	none
Cc1ccc(NC(=O)CSC2=NN3CCCC(=O)N=C3S2)cc1Cl	none
CCOC(=O)CN1N=C(c2ccc(Cl)cc2)CCC1=O	DSG3 Ab inh 66
Cc1ncc(CN2CCC(CO)(CCc3ccccc3)CC2)s1	LANA-H2B inh 16
CCOC(=O)c1ccc(NC(=O)CN2C(=O)C(CC)SC(CC)C2=O)cc1 (stereo not drawn)	LANA-H2B inh 38
Cc1nc2ccccc2n1CCC(=O)O	none (no result: DSG3 Ab inh)
CC1(C)CNC(=O)c2sc(NC(=O)c3ccccc3)nc2C1	LANA-H2B inh 18
CCCCc1ccc(N=N/C(C(=O)Nc2ccc(NC(C)=O)cc2OC)=C(/C)O)cc1	LANA-H2B inh 47
C=CCC[C@@H](Cc1ccc(F)cc1)C(=O)OC[C@@H](Cc1c[nH]c2ccccc12)NC(=O)[C@@H](CC=C)CC(=O)N(CCO)Cc1ccccc1	LANA-H2B inh active
O=C(c1cccn2c(=O)c3cc4ccccc4cc3nc12)N1CCN(c2ccccc2)CC1	LANA-H2B inh 13 (no result: Arrestin-AP2 inh, DSG3 Ab inh)
CCOC(=O)CNC(=O)N1CCCC(Cc2ccccc2)(C(=O)OCC)C1 (stereo not drawn)	none
Cn1c(SCc2ccc(F)cc2)nnc1-c1cnccn1	DSG3 Ab inh 76
COc1ccc(NS(=O)(=O)c2cccc(C(=O)NCC(c3ccccc3)N(C)C)c2)cc1 (stereo not drawn)	none
CC1CCCCN1CCNC(=O)c1ccc2c(c1)N(Cc1cccc(Cl)c1)C(=O)c1ccccc1S2=O (stereo not drawn)	LANA-H2B inh 18
CCOC(=O)N1CCC(n2c(SCC(=O)c3ccccc3)nc3ccsc3c2=O)CC1	DSG3 Ab inh 84.6
CN(C)c1ccc(C(=O)/C=C/c2ccccc2)cc1	none (no result: Arrestin-AP2 inh)
COCCN(C(=O)Nc1ccccc1OC)c1nc2ccccc2s1	none
O=C(Nc1ccc(Oc2ccccc2)cc1)c1ccc(Cn2c(=O)[nH]c3ccsc3c2=O)cc1	DSG3 Ab inh 51
Cc1ccc2nc(SCc3ccccc3)c(C=O)c(=O)n2c1	DSG3 Ab inh 53
CC(C)(C)c1ccc(C(=O)NCCCNC(=O)c2ccccn2)cc1	none
CCOC(=O)COc1c(Cl)cc(/C=C2\N=C(C)OC2=O)cc1OC	HDAC3 inh 65.9
COc1ccc(C(=O)NCc2ccc(-n3cccc3)cc2)cc1OC	none
COc1ccc(-n2nc3c(c2NC(=O)c2ccc(Br)o2)CS(=O)(=O)C3)cc1	none (no result: DSG3 Ab inh)
